Source: PubChem (several laboratories)
Only some compounds are listed: those with a hit (about 4% of all), similar ones and a draw of the others.
CHOP UPR activ = apoptotic UPR (CHOP) activation; CHO-CHOP luciferase reporter, luminescence; percent of tunicamycin response over DMSO baseline; activation, % at 10 µM; 330,000 tested, 0.34% active; AID 449763;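 active = at 10 µM dose, activation of 40% or more, normalized to positive control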;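 note: 100% = tunicamycin at 10 µg/mL and 0% = DMSO alone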
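Material: CHO-CHOP cells, stable luciferase reporter of PERK-eIF2a-CHOP signalling; quantity: 500 reporter cells seeded per well; buffer or medium: F12 medium containing 10% fetal bovine serum; compound: one dose, 10 µM in 0.5% DMSO; incubation: 6 h compound treatment, 37 °C; measured by: Steady-Glo luciferase luminescence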
UPR XBP1 act = activators of adaptive arm of unfolded protein response (XBP1) | activation, % at 20 µM | CHO-XBP1 luciferase reporter, IRE1-XBP1 UPR activation, luminescence; percent of tunicamycin response, DMSO as zero | AID 463104 | 330,000 tested, 0.33% active;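 active = versus positive control, 20 µM dose yields 30% or more activation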;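 note: 100% = tunicamycin at 10 µg/mL and 0% = DMSO only wells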
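Material: IRE1-XBP1 luciferase reporter CHO line / Quantity: one thousand reporter cells per well / Buffer or medium: F12 with 10% serum / Compound: 20 µM single concentration, DMSO 1% / Times: 6 h treatment, 37 °C / Detection: Steady-Glo luciferase glow luminescence, 10 min after reagent addition / Benchmarks: tunicamycin high, DMSO low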
Exocytosis inh = lytic granule exocytosis inhibition. TALL-104 LAMP-1 surface exposure, flow cytometry; cells stimulated with thapsigargin and PMA. inhibition, % at 10 µM. 360,000 tested, 0.66% active. AID 651702;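 active = inhibition above about 55%, limit read from the data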
Mdm2-MdmX inh = disrupts the human Mdm2-MdmX interaction. O15151+Q00987. SaOS-2 split-luciferase Mdm2/MdmX complementation, luminescence. inhibition, % at 8 µM. 330,000 tested, 3% active. AID 485346;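 active = inhibition of at least 50% at 8 µM in the primary screen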
ABHD5-PLIN5 inh = inhibitors of human ABHD5-perilipin-5 interaction | Q00G26+Q8WTS1 | Split G. princeps luciferase complementation, luminescence, 4 h | inhibition, % at 4 µM | 360,000 tested, 0.78% active | AID 602281;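 active = inhibition above the mean inhibition across every tested compound plus 3 SD, cut at about 22% in these data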;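 note: 0% = DMSO only wells and the 100% control is not disclosed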
Target sequence (Q00G26 whole entry, looked up): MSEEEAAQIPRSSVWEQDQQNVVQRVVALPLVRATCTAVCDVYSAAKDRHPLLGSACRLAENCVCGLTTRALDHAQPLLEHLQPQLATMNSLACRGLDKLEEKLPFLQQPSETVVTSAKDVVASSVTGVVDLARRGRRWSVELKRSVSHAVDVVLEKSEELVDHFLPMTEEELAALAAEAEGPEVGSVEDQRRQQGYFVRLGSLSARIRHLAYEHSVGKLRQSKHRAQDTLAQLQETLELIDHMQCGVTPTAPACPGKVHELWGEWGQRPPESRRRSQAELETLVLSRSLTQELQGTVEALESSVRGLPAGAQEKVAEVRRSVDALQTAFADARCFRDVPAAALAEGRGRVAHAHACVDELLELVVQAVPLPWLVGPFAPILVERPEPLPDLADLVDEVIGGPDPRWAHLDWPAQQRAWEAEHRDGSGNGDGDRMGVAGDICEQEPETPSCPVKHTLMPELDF
Target sequence (Q8WTS1 whole entry, looked up): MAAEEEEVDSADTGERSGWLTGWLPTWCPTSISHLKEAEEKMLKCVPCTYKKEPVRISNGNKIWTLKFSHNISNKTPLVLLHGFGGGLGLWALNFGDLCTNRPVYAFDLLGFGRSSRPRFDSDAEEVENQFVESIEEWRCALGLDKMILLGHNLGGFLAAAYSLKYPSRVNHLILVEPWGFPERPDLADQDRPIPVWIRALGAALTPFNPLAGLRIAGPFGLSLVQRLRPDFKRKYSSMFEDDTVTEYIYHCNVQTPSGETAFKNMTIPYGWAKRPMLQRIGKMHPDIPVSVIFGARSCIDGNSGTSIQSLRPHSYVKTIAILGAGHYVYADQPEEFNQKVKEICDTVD
Mdm2-MdmX conf = human Mdm2/MdmX binding inhibition, confirmed. luminescent assay. shares compounds with Mdm2-MdmX inh. inhibition, % at 8 µM. 10,000 tested, 55% active; in the data active = inhibition above about 40%
Full FLuc ctr = inhibits full-length luciferase, flagging false Mdm2/MdmX hits. shares compounds with Mdm2-MdmX inh. SaOS-2 full-length luciferase counterscreen, luminescence. 6,200 tested, 77% active. inhibition, % at 8 µM;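 active = mean inhibition at 8 µM reaching about 37%, which flags the compound as non-specific, limit read from the data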;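 note: p53-null SaOS-2 cells with luciferase driven by a doxycycline-inducible promoter; compound on cells about two nights before reading with doxycycline added after day one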
* hit, by the source's call; nt = no result given.

SMILES | CHOP UPR activ | UPR XBP1 act | Exocytosis inh | Mdm2-MdmX inh | ABHD5-PLIN5 inh | Mdm2-MdmX conf | Full FLuc ctr
CSc1ccc(S(=O)(=O)Nc2ccc3c4c(cccc24)CC3)cc1 | -0.7 | 3.5 | 54.3 | -5.0 | -12.2 | nt | nt
CN(C)CCCNc1nc(-c2ccccc2)nc2ccccc12 | -1.2 | -1.4 | 10.6 | 9.9 | -0.2 | nt | nt
COc1cccc(NC(=O)Nc2nnc(Cc3ccccc3)s2)c1 | -0.3 | -3.1 | -1.5 | 43.6 | -4.3 | nt | nt
COc1ccccc1N=Nc1c(C)n[nH]c1C | -1.4 | -2.0 | 12.4 | -34.2 | 7.4 | nt | nt
CCOC(=O)C1CCCN(S(=O)(=O)c2ccc3ccccc3c2)C1 (centres undefined) | 0.8 | -5.4 | -19.0 | 5.0 | 2.8 | nt | nt
Cc1sc(NC(=O)c2ccco2)c(C(c2cccnc2)N2CCC(C)CC2)c1C (centres undefined) | 0.3 | 1.9 | 1.8 | 74.5* | 0.7 | 76.5* | 76.8*
O=C1c2cccc3c(N4CCCCC4)ccc(c23)C(=O)N1c1ccccc1O | 1.0 | -0.8 | -3.5 | -5.3 | -0.1 | nt | nt
O=C(Cc1cccc(NC(=O)C2CCCN(C(=O)C3CCC3)C2)c1)Nc1ccc(C(=O)N2CCCCC2)cc1 (centres undefined) | nt | nt | -3.6 | nt | 1.1 | nt | nt
CCNC(=O)N(C)[C@H]1C[C@H]2c3[nH]c4ccccc4c3CCN2C[C@H]1[C@H](C)O | nt | nt | -2.9 | nt | -4.3 | nt | nt
COC(=O)CSc1nnc(CNC(=O)c2cccc(C)c2)n1-c1ccccc1OC | -0.5 | -1.6 | -2.3 | -6.8 | 2.6 | nt | nt
O=C(Cc1ccc(NC(=O)C2CCCN(C(=O)C3CCCCC3)C2)cc1)Nc1cccc(C(=O)N2CCCC2)c1 (centres undefined) | nt | nt | -7.7 | nt | 5.8 | nt | nt
NC(=S)NN=C1c2cc(OCCN3CCOCC3)ccc2-c2ccc(OCCN3CCOCC3)cc21 | 2.0 | -4.5 | 4.7 | 60.1* | 2.3 | 25.1 | nt
Cc1nnc(SCC(=O)Nc2ccc3c(c2)OCCO3)s1 | 1.0 | -2.2 | -1.4 | -23.6 | 5.8 | nt | nt
O=S(=O)(Nc1ccccc1)c1ccc(-c2cnc(C3CC3)o2)cc1 | -2.4 | -6.2 | -6.2 | 49.5 | -16.2 | nt | nt
CC(=O)Oc1ccc(-c2ccc(C(=O)Nc3cccc(S(=O)(=O)N4CCOCC4)c3)cc2)cc1 | 2.8 | 1.3 | 0.3 | 66.2* | 7.1 | 44.0* | 88.5*
O=C(COc1cc2oc(=O)c3c(c2cc1Cl)CCC3)Nc1ccc(CN2CCOCC2)cc1 | 0.9 | -0.3 | -3.8 | 52.5* | 6.4 | 19.2 | nt
Clc1ccc(-c2csc(=Nc3cccnc3)n2CCCn2ccnc2)cc1Cl | 3.7 | -0.4 | 3.6 | 66.3* | 5.6 | 35.9 | 55.4*
COc1ccc(-n2nc(C(=O)NCC(=O)Nc3cccc(Cl)c3)c3ccccc3c2=O)cc1OC | 4.9 | -9.4 | -7.2 | 79.8* | 7.9 | 47.7* | 37.1*
CCn1c(=O)cc(SCC(=O)Nc2ccc(OC)c(OC)c2)c2ccccc21 | -0.6 | 0.2 | 11.8 | 51.9* | 2.5 | 42.8* | 58.0*
Cc1ccc(-c2c(C#N)c(N)n3c(nc4ccccc43)c2C#N)cc1 | 4.4 | 3.5 | 6.8 | 77.2* | -11.5 | 54.9* | 57.7*
CSCCC(Nc1ncnc2ccc(Br)cc12)C(=O)O (centres undefined) | -0.9 | -1.8 | 0.6 | 10.7 | -2.2 | nt | nt
Cc1ccc2nc(N(CCCN(C)C)C(=O)CS(=O)(=O)c3ccccc3)sc2c1 | -0.4 | 0.4 | 5.9 | -16.9 | -3.1 | nt | nt
CCn1c(=O)c(CCC(=O)N2CCN(c3ccccn3)CC2)c(C)c2c(C)nn(-c3cccc(C)c3)c21 | 3.1 | -3.3 | 9.8 | 52.5* | 2.8 | 14.4 | nt
N=c1ccn2c(n1)O[C@H]1[C@H](O)[C@@H](CO)O[C@H]12 | -0.7 | -1.0 | 0.7 | 60.6* | -8.4 | 63.9* | 45.7*
Cn1ncc2c(NCc3ccccc3)nc(NCCCO)nc21 | 2.5 | 0.5 | 0.4 | -7.9 | 6.5 | nt | nt
SMILES | CHOP UPR activ | UPR XBP1 act | Exocytosis inh | Mdm2-MdmX inh | ABHD5-PLIN5 inh | Mdm2-MdmX conf | Full FLuc ctr
COc1ccc(-c2ccc(SCC(=O)N3CC(=O)Nc4ccccc43)nn2)cc1 | 4.7 | -3.4 | -8.4 | -29.0 | 2.8 | nt | nt
CCN(CC)CCNc1ncnc2c1sc1nc(N3CCOCC3)c3c(c12)CCCC3 | 1.0 | 7.9 | 17.7 | 70.6* | 12.3 | 36.4 | 64.8*
Cn1c(SCC(=O)Nc2cccc(Br)c2)nnc1-c1cc2ccccc2o1 | 0.4 | -2.9 | 4.4 | 62.7* | -1.1 | -18.6 | nt
COc1ccc(-c2csc(NC(=O)C3CCN(c4ncnc5sc(C)c(C)c45)CC3)n2)cc1OC | 5.2 | 4.8 | 37.7 | 68.2* | -5.7 | 67.8* | 45.2*
O=C1c2ccc3c4c(ccc(c24)C(=O)N1c1cccc(O)c1)C(=O)N(c1cccc(O)c1)C3=O | 0.7 | -2.2 | 9.9 | 64.8* | 4.5 | 47.3* | 1.4
CCOc1ccccc1N1CCN(CC(=O)c2c(N)n(C)c(=O)n(C)c2=O)CC1 | -0.7 | -2.7 | 0.2 | 22.1 | -4.3 | nt | nt
Cc1c(C(=O)Nc2ccc(S(=O)(=O)N(C)C3CCN(C)CC3)cc2)oc2c(Cl)cccc12 | 3.0 | 2.9 | 3.7 | 87.6* | 11.3 | 74.6* | 63.9*
C=CCOc1ccc(/C=C2\SC(=Nc3cccnc3)NC2=O)cc1 | 0.3 | 2.4 | -2.6 | 6.6 | -0.8 | nt | nt
COC(=O)[C@@H]1C[C@@]2(O)[C@@H](O)[C@@H](O)[C@@H](O)C[C@H]2N1C/C=C/c1ccccc1 | 2.8 | -1.5 | -1.5 | 7.2 | -7.6 | nt | nt
CCCC(=O)Nc1cc(Cl)ccc1C | 0.5 | -1.0 | -0.6 | 0.2 | 9.0 | nt | nt
C=C[C@@H]1c2cc(C)ccc2N(S(=O)(=O)c2ccc(C)cc2)[C@H](c2ccc(OC(C)=O)cc2)C1(C#N)C#N | 4.0 | 3.1 | 54.9 | 71.6* | -2.9 | 64.9* | 71.8*
O=c1c2c3nc4ccccc4nc3n(/N=C/c3ccccn3)c2ncn1-c1ccccc1 | -0.1 | 5.4 | 5.3 | 73.9* | -0.2 | 49.4* | 54.6*
CC1OC23CCCCC2C(C#N)(C(=N)O3)C1(C#N)C#N (centres undefined) | 0.6 | -1.5 | 1.8 | 9.8 | -3.2 | nt | nt
COc1ccc(C(=O)c2c(C(F)(F)F)oc3c2C(=O)c2ccccc2C3=O)cc1OC | 5.8 | -4.9 | 22.3 | 85.7* | 2.7 | 71.5* | 6.4
COc1ccc(C(=O)Nc2ccc(C)cn2)c(OC)c1 | -10.1 | -8.4 | -0.7 | 67.8* | 2.3 | 66.9* | 85.1*
CCOc1ccc(CCNC(=O)c2ccc(NC3=NC4CS(=O)(=O)CC4S3)cc2)cc1 (centres undefined) | -1.4 | -1.6 | 6.3 | -1.7 | -13.5 | nt | nt
Cc1nc2ccc(N=NC3=C(O)CCCC3=O)cc2s1 | 4.2 | 4.5 | 0.6 | -9.6 | 0.5 | nt | nt
COc1ccc(NC(=S)NC(NC(=O)c2cccc(C)c2)C(Cl)(Cl)Cl)c([N+](=O)[O-])c1 (centres undefined) | 1.9 | 0.2 | -2.9 | -2.4 | -5.7 | nt | nt
Cc1cc(C)c2nc(/N=C(\N)NC(=O)Nc3ccccc3)nc(C)c2c1 | -1.0 | 6.1 | -0.8 | 53.6* | -2.3 | 48.4* | 69.7*
Cc1cc(Br)c(OCc2ccc(C(=O)N/N=C/c3ccc[nH]3)cc2)c(Br)c1 | 41.4* | 98.8* | -1.0 | 97.7* | -4.6 | 94.4* | 11.2
